Results as given in ChEMBL document CHEMBL1909614, “5-deoxyflavones with cytotoxic activity from Mimosa diplotricha” (2011).

Columns and labels:
Type in all cases: functional
HT-29 = experiment: Antiproliferative activity against human HT-29 assessed as growth inhibition after 48 hrs by SRB assay; details: HT-29, 48 h
Outline: (§1)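 Cells kept in RPMI 1640 with 10% FBS, nonessential amino acids and penicillin/streptomycin, seeded and cultured overnight. Six wells fixed with 10% TCA at drug addition (T0). Compound exposure 48 h, then TCA fixation, 0.4% SRB in 1% acetic acid 10 min at room temperature, dye dissolved in 10 mM Tris base, OD 515 nm. Growth computed from T0, control and treated readings. GI50 is the concentration giving 50% growth inhibition. Doxorubicin served as positive control.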

PC-3 = experiment: Antiproliferative activity against human PC3 assessed as growth inhibition after 48 hrs by SRB assay; details: PC-3, 48 h; outline: as §1
AGS = experiment: Antiproliferative activity against human AGS assessed as growth inhibition after 48 hrs by SRB assay; outline: as §1
A549 = experiment: Antiproliferative activity against human A549 assessed as growth inhibition after 48 hrs by SRB assay; details: A549, 48 h; outline: as §1

Structure (SMILES): COc1ccc2c(c1O)COc1c-2oc2c(OC)c(OC)ccc2c1=O
- GI50 (HT-29): > 10 µM
- GI50 (PC-3): > 10 µM
- GI50 (AGS): > 10 µM
- GI50 (A549): > 10 µM

Structure (SMILES): COc1cc([C@H]2Oc3cc(-c4cc(=O)c5c(O)cc(O)cc5o4)ccc3O[C@@H]2CO)cc(OC)c1O
- GI50 (HT-29): 4.1 µM
- GI50 (PC-3): 2.3 µM
- GI50 (AGS): 24.8 µM
- GI50 (A549): 20.3 µM

Structure (SMILES): COc1cc(O)c(-c2oc3c(OC)c(OC)ccc3c(=O)c2OC)cc1O [DIPLOTRIN A]
- GI50 (HT-29): > 10 µM
- GI50 (PC-3): > 10 µM
- GI50 (AGS): > 10 µM
- GI50 (A549): > 10 µM

Structure (SMILES): COc1ccc(-c2oc3c(OC)c(OC)ccc3c(=O)c2OC)cc1O [DIPLOTRIN B]
- GI50 (HT-29): 7.5 µM
- GI50 (PC-3): 20.8 µM
- GI50 (AGS): 1.7 µM
- GI50 (A549): 2.7 µM

Structure (SMILES): COc1ccc2c(=O)cc(-c3cc(OC)c(OC)cc3O)oc2c1 [DIPLOTRIN C]
- GI50 (HT-29): > 10 µM
- GI50 (PC-3): > 10 µM
- GI50 (AGS): > 10 µM
- GI50 (A549): > 10 µM

Structure (SMILES): COc1cccc2c1C(=O)c1c(O)c3c(c(O)c1C2=O)C[C@@](O)(C(=O)CO)C[C@@H]3O[C@H]1C[C@H](N)[C@H](O)[C@H](C)O1 [DOXORUBICIN]
- GI50 (HT-29): 0.12 µM
- GI50 (PC-3): 0.09 µM
- GI50 (AGS): 0.01 µM
- GI50 (A549): 0.27 µM
